Drawing on PubChem BioAssay AID1556 (The Scripps Research Institute Molecular Screening Center, 2009), this text covers inhibition for 102 molecules.

A word on the inhibition: it is the change of the read-out against control, counted positive when it falls.

Structures are written as SMILES. Out of some 290,000 compounds screened, about 1,300 (0.45%) were called active. The list comes from a sample in which actives are over-represented; it also holds similar structures and randomly drawn compounds. Unmarked numbers belong to inactive results.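 How the source made its calls: active means inhibition above the mean plus 3 SD of all compounds in the same screening run (cut at about 4.5% in these data); inactive means the rest.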

This assay deals with metallo-beta-lactamase IMP-1 (Pseudomonas aeruginosa). The assay can be described thus: inhibition of IMP-1 nitrocefin hydrolysis – biochemical, epi-absorbance readout, Pseudomonas aeruginosa enzyme, primary screen (AID 1556).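 Further: 0% = IMP-1 with DMSO and 100% = DMSO wells lacking enzyme.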 The settings on record: purified IMP-1, nitrocefin hydrolysis, epi-absorbance fluorescence; at 5.6 µM; active compounds read high. The method in brief:
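System: purified IMP-1 / Input: IMP-1 dispensed at 0.2 nM / Medium: 50 mM HEPES pH 7.1, 50 µM ZnSO4, 0.05% Brij 35 / Timing: 15 min enzyme–compound preincubation, then 25 min nitrocefin reaction, 25 °C / Technique: plate fluorescence quenching by hydrolysis product, ex 480/em 530 nm / Repeats: singlicate testing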
Regarding `COc1ccc2cc(S(=O)(=O)Nc3ccccn3)ccc2c1`, the inhibition is -3.85%. Consider `COc1ccc(N2CCN(S(=O)(=O)c3ccc4c(c3)N(C(C)=O)CCO4)CC2)cc1`, for which the inhibition is -2.08%.

In the case of `O=C(N/N=C/c1c[nH]c2ccccc12)c1ccccc1O`, the inhibition is -3.56%. Take `O=C1/C(=C/c2ccc3c(c2)OCO3)CCC/C1=C\c1ccc2c(c1)OCO2`: the inhibition is 0.49%. As for `O=C(Nc1ccc2nccnc2c1)c1ccco1`, the figure is -1.29%. The figure for `CC(=O)c1ccc(N2CCN(C(=O)CCNC(=O)Cn3ccc4ccccc4c3=O)CC2)cc1` is -0.18%.

On to `Cc1ccccc1NC(=O)CSc1ccc2nnc(-c3ccccn3)n2n1`, for which the inhibition was -1.21%.

For the molecule `O=C(Nc1ccc(F)cc1)C(=O)c1cn(CC(=O)N2CCOCC2)c2ccccc12`, the inhibition was -5.04%. For the molecule `COC(=O)c1nc(NC(=O)c2ccc(Cl)cc2)n[nH]1`, the inhibition was 7.73% (active). On to `CCCCCCC(=O)Nc1nc(C)c(-c2csc(Nc3cc(Cl)ccc3OC)n2)s1`, for which the inhibition is -2.05%. As for `CCN(c1ccccc1)S(=O)(=O)c1cc2c(cc1C)n(C)c(=O)c(=O)n2C`, the figure is -1.34%; as for `Cc1cccc2c1cnn2C(=O)CCC(=O)NC1CCCCC1`, -3.55%; as for `O=C(Nc1ccc(-c2cscn2)cc1)C1CCCN(Cc2ccc(CO)o2)C1` (configuration not stated), -1.8%. As for `Cc1cc(C)c2c3c(sc2n1)C(c1ccccc1)C(C#N)=C(N)O3` (configuration not stated), the inhibition is -3.3%.

`CS(=O)(=O)N1CCN(C(=O)CSc2ccccc2)CC1`: the inhibition is -2.52%.

For `CCOC(=O)Nc1ccc2c(c1)N(C(=O)CCCl)c1ccccc1[S@]2=O`, the inhibition was -1.86%.

Regarding `O=C(c1cc(COc2cccc(C(F)(F)F)c2)on1)N1CCSCC1`, the inhibition was -1.37%. Turning to `CCc1ccccc1NC(=O)CCOc1ccccc1`, the inhibition was -1.54%. With `N#CC1=C(N)Oc2c(sc3ccccc23)C1c1ccco1` (configuration not stated), the inhibition is 5.37% (active). Take `CCOc1cccc(/C=N/N2C(=O)CSC2=S)c1O`: the inhibition is -2.38%. Take `Cc1ccc(CN2CCCOCCS2(=O)=O)cc1`: the inhibition was -1.66%. As for `Cc1ccc(C(=O)NCC(=O)OCc2nnc(-c3ccccc3)o2)cc1`, the inhibition was -0.31%. As for `Cc1cc(C)c2cc(CN(Cc3cccs3)Cc3nnnn3CC3CCCO3)c(=O)[nH]c2c1` (configuration not stated), the inhibition is -1.83%.

`Cc1ccc2[nH]c(=O)c(CN(C)S(=O)(=O)c3cccc4nonc34)cc2c1`: the inhibition is 0.09%. As for `COc1ccc(C(=O)/C=C/Nc2ccccn2)cc1`, the inhibition is 5.05% (active). With `Cc1ccc(CSCC2Nc3ccc(C(=O)N4CCN(c5ccc(F)cc5)CC4)cc3NC2=O)cc1` (configuration not stated), the inhibition is -4.03%. As for `O=C(CSc1nnnn1-c1ccc(O)cc1)N1N=C(c2ccc3ccccc3c2)CC1c1ccccc1` (configuration not stated), the figure is -2.75%; as for `CNc1nc(-c2ccccc2)cc(-c2ccccc2)n1`, 2.66%; as for `CCCCC(c1nnnn1CS(=O)(=O)c1ccc(C)cc1)N1CCC(C(N)=O)CC1` (configuration not stated), 0.14%. On to `C=CCNC(=S)/N=c1/ccccn1Cc1ccccc1`, for which the inhibition is 16.2% (active).

For the molecule `Cc1ccccc1CNC(=O)CCC(=O)N1Cc2ccccc2Oc2ncccc21`, the inhibition is -3.43%. As for `CCN(Cc1ccccc1)C(=O)CCS(=O)(=O)c1ccc2c(c1)oc(=O)n2C`, the figure is -3.48%; as for `COc1ccc(C(=O)Nc2ccc(-n3nncc3C(C)(C)C)cc2)cc1`, -2.83%.

Consider `COc1ccccc1C(=O)N(Cc1ccc(C)o1)C1CCS(=O)(=O)C1` (configuration not stated), for which the inhibition is -3.51%. The figure for `COc1cc(/C=C2\CCCc3c2nc2ccccc2c3C(=O)O)cc(Cl)c1O` is -1.14%; for `Cc1cc(=O)oc2cc(OCC(=O)Nc3nnc(C4CC4)s3)ccc12` it is -1.51%; for `COCCOC(=O)c1sc(=S)n(CCOC)c1N` it is -0.79%. For the molecule `Cc1ccc(Nc2nnc(SCC(=O)c3cc4ccccc4o3)s2)cc1C`, the inhibition is -0.86%. For the molecule `COc1cc(C(=S)N2CCOCC2)cc(OC)c1OC(=O)c1ccc([N+](=O)[O-])cc1[N+](=O)[O-]`, the inhibition is -5.07%.

Turning to `C=CCN1CCN(C(=O)CCCc2ccccc2)CC1`, the inhibition is -0.18%. Regarding `CC(C)OCCCNC(=O)C1CC(=O)N(C2CCCCCCC2)C1` (configuration not stated), the inhibition is -4.36%. As to `CCOc1ccc(-n2c(SCC(=O)Nc3ccc(OC)cc3)nc3sc4c(c3c2=O)CCN(C)C4)cc1`, the inhibition is 7.22% (active). For the molecule `CC(=O)Nc1ccc(S(=O)(=O)N2CCSCC2)cc1`, the inhibition is -4.96%. The figure for `c1ccc(-c2nccc(-c3ccc(-n4cnc5ccccc54)cc3)n2)nc1` is 15.8% (active). As to `O=C1CSC(=S)N1/N=C/c1ccc(O)c([N+](=O)[O-])c1`, the inhibition is 10.3% (active). With `Oc1ccc2ccc3cccc[n+]3c2c1`, the inhibition is 34.3% (active). For `CCCNC(=O)CSc1nc(Cc2ccccc2)nc2ccccc12`, the inhibition is -3.79%. On to `COc1ccc(C(=O)NNC(=O)c2cnccn2)cc1[N+](=O)[O-]`, for which the inhibition was 5.35% (active). Take `CC1CC(C)CN(C(=O)CSc2ccsc2[N+](=O)[O-])C1` (configuration not stated): the inhibition is -2.57%. On to `O=C(NCCc1ccc(Cl)cc1)C1CC(=O)N(C2CCCCC2)C1` (configuration not stated), for which the inhibition is -3.24%.

Regarding `C/C(=N\Nc1ncc(Cl)cc1Cl)c1cccs1`, the inhibition is -0.11%. As for `O=C(Nc1cccc(F)c1)NC1CCCc2ccccc21` (configuration not stated), the inhibition was -1.14%.

As for `O=C(N/N=C\c1cccnc1)c1cc(-c2ccccc2)nc2c(Cl)cccc12`, the inhibition is -3.33%. As for `COc1cc(OC)cc(-c2cc3nc(C4CCN(C(=O)OC(C)(C)C)CC4)cc(=O)n3[nH]2)c1`, the figure is -4.79%; as for `O=C(CN1CCOc2ccccc21)N1CCC(Cc2ccccc2)CC1`, -0.27%; as for `O=c1[nH]c2c(c(=O)n1Cc1ccccc1)CCC2`, -1.53%.

For `CCCCc1ccc(NC(=O)NCc2cccnc2)cc1`, the inhibition is -2.87%. As for `CSC1=N/C(=C\C=C\c2cccs2)C(=O)S1`, the figure is 12.2% (active); as for `CCOC(=O)CC1C(=O)NCCN1c1nc2c(C)cccn2c(=O)c1/C=C1\SC(=S)N(C(C)CC)C1=O` (configuration not stated), -2.03%; as for `COc1cccc(CSc2nc3nc(C)cc(C)n3n2)c1`, -1.34%. As to `CC(C)(O)C#Cc1ccc(CN2CCC(CO)(CCc3ccccc3)CC2)cc1`, the inhibition is -0.34%. For `COc1ccc2c(CC(=O)Nc3nnc(C4CC4)s3)coc2c1`, the inhibition was 68.4% (active). Regarding `Cc1cccc(NS(=O)(=O)c2ccc([N+](=O)[O-])cc2)n1`, the inhibition is -1.07%. As to `COc1cc(-c2cc(C(=O)OCC(=O)Nc3ccc4c(c3)OCO4)c3ccccc3n2)cc(OC)c1OC`, the inhibition was -2.57%.

Take `COc1ccc(/C=C2\SC(=S)N(CCC(=O)Nc3ccccn3)C2=O)cc1OC`: the inhibition was -4.91%.

Consider `COc1ccc(CNC(=O)C(=O)NCC2OCCN2C(=O)c2ccc(OC)cc2)cc1` (configuration not stated), for which the inhibition was -0.68%.

For `COc1ccc(C(CC(=O)c2ccccc2)S(=O)(=O)c2ccccc2)cc1` (configuration not stated), the inhibition was -1.87%. Turning to `O=C(CN1CCN(c2ccc(O)cc2)CC1)Nc1ccc(-c2ccccc2)cc1`, the inhibition was -3.22%. As for `CCOc1cc(NC(=O)c2cnccn2)c(OCC)cc1NC(=O)c1ccc(C)cc1`, the inhibition was -4.22%.

As for `CCCc1cc(C(=O)Nc2ccc(C(=O)OC)cc2)cs1`, the inhibition was -3.3%.

As to `O=C(N/N=C/c1coc2ccccc2c1=O)c1cc2ccccc2o1`, the inhibition was -0.92%. On to `O=C(NCCCN1CCCCCC1)C1CC(=O)N(C2CCCC2)C1` (configuration not stated), for which the inhibition was 6.55% (active). Consider `O=C(CCS(=O)(=O)c1ccc(Br)cc1)NCCc1ccc(Cl)cc1`, for which the inhibition was 0.69%. With `Cn1cccc1/C=C1\SC(=O)N(CC(=O)Nc2ccc(F)cc2)C1=O`, the inhibition is -1.78%. With `CC(=O)NC1=NC(=O)CS1`, the inhibition is 12.7% (active). Take `Cc1ccc(Oc2nc(-c3ccccn3)nc3ccccc23)cc1`: the inhibition was -3.21%.

For `O=C(Nc1ccc(C(=O)N2CCCCC2)cc1)c1cccc([N+](=O)[O-])c1`, the inhibition was -1.61%.

On to `CCOc1ccc(N/C=C/C(=O)c2ccccc2)cc1`, for which the inhibition is -2.54%. Turning to `Cc1cc(NC(=O)CSc2nnc(Nc3ccccc3F)s2)no1`, the inhibition is -0.94%. `CN(C)c1nc(-c2cccnc2)nc(-c2ccc(Cl)cc2)c1C#N`: the inhibition was -2.58%. As for `O=C(COC(=O)c1ccc(N2CCCC2=O)cc1)c1ccc(OC(F)F)cc1`, the figure is -0.84%; as for `Nc1ccc2nc3c(=O)[nH]c(=S)[nH]c3nc2c1`, 26.7% (active). Turning to `N#C/C(=C\c1cccnc1)C(=O)Nc1ccc(SC(F)F)cc1`, the inhibition is -1.66%.

As to `CN(C)c1ccnc2sc(C(=O)c3ccccc3)c(N)c12`, the inhibition was -4.61%.

Turning to `Cc1ccc(CNC(=O)C2CCN(S(=O)(=O)c3ccc4nc5c(c(C(=O)O)c4c3)CC(C)CC5)CC2)cc1` (configuration not stated), the inhibition was 5.35% (active).

For `Cc1nn(C)cc1N1C(=O)c2cccc3c(N)ccc(c23)C1=O`, the inhibition is 22.2% (active).

On to `CC(C)(C)OC(=O)NCCCCCC(=O)N/N=C/c1coc2ccccc2c1=O`, for which the inhibition is -0.81%. Take `Cc1cc(C)c2cc(CN(Cc3nnnn3Cc3ccc(F)cc3)C3CCCC3)c(=O)[nH]c2c1`: the inhibition was 6.27% (active). With `CC1(C)CC(=O)CC2(C1)NCC(c1ccccc1Cl)c1c2[nH]c2ccccc12` (configuration not stated), the inhibition was -5.43%.

On to `CCCc1cc(=O)oc2c(C)c(OCC(=O)Nc3ccccn3)ccc12`, for which the inhibition was 12.4% (active). As to `CCOC(=O)c1csc(NC(=O)Nc2cccc(OC)c2)n1`, the inhibition is 15.1% (active).

Take `O=C(Nc1ccccc1Cc1ccccc1)c1ccc2c(c1)SC1=NS(=O)(=O)CCN12`: the inhibition was -3.52%.

For the molecule `N#Cc1cccc(CN2CCC(=O)N(CCO)CC2)c1`, the inhibition was -1.5%. `O=C(c1ccccc1)N1N=C(c2ccccc2O)CC1c1ccc(Br)cc1` (configuration not stated): the inhibition was -4.1%. Turning to `CN(C)/N=C/c1cc(Cl)cc([N+](=O)[O-])c1O`, the inhibition was 4.62% (active). Regarding `Cc1cccc(OCC(=O)Nc2ccc(C(=O)O)cc2NC(=O)COc2cccc(C)c2)c1`, the inhibition was -0.18%. The figure for `CC1=C(C(=O)OC2CCCCC2)C(c2ccccc2F)NC(=O)N1` (configuration not stated) is -2.31%. The figure for `N#Cc1c(Cl)nc(-c2cccnc2)nc1-c1ccccc1` is 9.55% (active). Turning to `CCCCc1nc(NCCN)c(C#N)c2c1CSC(C)(C)C2`, the inhibition was -1.69%.

Regarding `Cc1ccc2c(CC(=O)NCc3cccs3)coc2c1`, the inhibition was -1.74%. As for `CCOc1ccc(NC(=O)N2CCN(CC)CC2)cc1`, the figure is -1.66%; as for `COC(=O)c1nc(NC(=O)c2ccc(C(C)(C)C)cc2)n[nH]1`, -2.13%.
